# A selection: hits, their analogues and other compounds. The true share with any hit is near 2.5%.
# TbHK1 inh: T. brucei hexokinase 1 inhibition; AID 1430; recombinant TbHK1, G6PDH-coupled NADH A340; 220,000 compounds, 0.11% hits; inhibition, % at 10 µM;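 active = inhibition of 50% or more in the single-dose primary screen; inactive = inhibition below 50%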
# PHOSPHO1 block: inhibitors of human PHOSPHO1 phosphatase. recombinant PHOSPHO1, absorbance phosphatase assay. 290,000 compounds, 1.1% hits. inhibition, % at 13.3 µM; in the data active = inhibition above about 60%
# Target sequence (Q8TCT1 whole entry, looked up): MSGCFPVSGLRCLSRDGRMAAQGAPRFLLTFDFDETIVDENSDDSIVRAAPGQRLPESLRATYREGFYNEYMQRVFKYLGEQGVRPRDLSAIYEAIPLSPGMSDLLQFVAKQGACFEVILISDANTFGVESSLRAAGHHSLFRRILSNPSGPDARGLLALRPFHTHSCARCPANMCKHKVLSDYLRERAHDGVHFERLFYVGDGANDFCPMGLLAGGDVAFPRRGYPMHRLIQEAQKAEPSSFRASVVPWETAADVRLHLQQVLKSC
# EP2 antag: inhibitors of human EP2 prostaglandin E2 receptor | 260,000 compounds, 0.52% hits | AID 1422 | P43116 | inhibition, % at 25 µM | C6 glioma cells expressing human EP2, cAMP TR-FRET; cells stimulated with saturating PGE2;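 active = percent inhibition above 40 after rounding to a whole number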;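 also: rat C6 glioma host cells with rolipram phosphodiesterase inhibitor present; the protocol text gives 20 µM as final concentration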
# HKDC1 inhibitor: inhibitors of human hexokinase HKDC1. Q2TB90. recombinant HKDC1, G6PDH/diaphorase resazurin coupled fluorescence. inhibition, % at 20 µM. 340,000 compounds, 0.16% hits;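 active = inhibition above about 35% when tested at 20 µM, limit read from the data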;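 also: plate controls were DMSO wells with enzyme for no effect and DMSO wells lacking enzyme for full effect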
#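 Test system: HK5 enzyme. Quantity: 5 µg/mL HK5 final. Reagent: glucose and ATP substrates. Schedule: 90 min reaction incubation at room temperature, dark. Technique: resazurin-to-resorufin fluorescence via G6PDH and diaphorase coupling, 525/613 nm. Control set: DMSO wells with and without enzyme mix.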
# PfGluPho inh: PfG6PD (Plasmodium falciparum) enzyme inhibition. PfGluPho enzyme, NADPH resazurin-diaphorase fluorescence. inhibition, % at 20 µM. 350,000 compounds, 0.78% hits;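 active = inhibition reaching at least a set limit at 20 µM in the primary screen, cut at about 59% in these data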;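 also: 0% = DMSO wells with substrate and 100% = DMSO wells lacking glucose-6-phosphate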
# EP2 mod: modulates human prostaglandin E2 receptor EP2 signaling | AID 940 | induction, % at 25 µM | 260,000 compounds, 0.83% hits | EP2-expressing cells, cAMP HTRF FRET, PGE2 co-stimulation | P43116;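 active = compounds whose cAMP rise, as percent of the full-agonist control response, exceeds 60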;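 also: rat C6 glioma line stably carrying human EP2 under a CMV promoter; the protocol text gives 20 µM as final concentration; 100% = response of wells given 1 µM PGE2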
# Starred values were filed as active, the others as inactive; · = no result given; ! = not active in a repeat.
SMILES,TbHK1 inh,PHOSPHO1 block,EP2 antag,HKDC1 inhibitor,PfGluPho inh,EP2 mod
CCc1nn(CC(=O)N(C)CCc2ccccn2)c(=O)c2cc3ccsc3n12,·,·,·,·,·,-14.2
CCCOc1ccc(C(=O)Nc2ccc(N(C)C)cc2)cc1,6.8,10.9,11.8,-2.5,30.7,-34.9
O=C(O)CC(C(=O)O)N1C(=O)/C(=C/C=C/c2ccco2)SC1=S (stereo not drawn),-9.6,17.1,10.3,9.4,57.1,16.8
CCNC(=S)N(Cc1ccccc1)Cc1cc2cc3c(cc2[nH]c1=O)OCO3,·,·,6.0,·,·,-17.1
O=C(CSc1nc2ccccc2n1CC(=O)N1CCOCC1)N1CCCC1,-4.4,-5.8,10.4,-9.3,10.0,-3.3
C=CCN(CC=C)Cc1cc(=O)n2c(-c3ccccc3)csc2n1,·,10.2,·,2.7,4.2,·
O=C(N/N=C/c1cc2c(cc1Cl)OCO2)c1ccccn1,-12.8,·,10.2,-2.8,-3.4,·
Cc1ccc(NC(=O)c2ccc3c(c2)C(=O)N(Cc2cccnc2)C3=O)c(C)c1,-16.3,61.0*,10.7,0.2,2.7,9.8
COc1ccc(NC(=O)CSc2nnc(-c3ccc(C)cc3)n2C)cc1,·,·,15.7,·,·,-13.3
COc1ccc2c(Cc3c4ccccc4cc4ccccc34)cncc2c1O,·,·,39.9*,·,·,27.7
Cc1[nH]c(=S)[nH]c(=O)c1Cc1c(O)ccc2ccccc12,·,·,·,19.0,16.2,·
CSc1nc(N(CCO)CCO)c2sc3nc(-c4ccco4)c4c(c3c2n1)CCC4,4.8,78.7*,8.9,36.6*,40.3,-16.2
CCC(C)(C)n1nnnc1CN(Cc1ccco1)Cc1cc2ccc(OC)cc2[nH]c1=O,·,·,16.7,·,·,24.1
O=C(O)C[C@H](NC(=O)CP(=O)(O)O)C(=O)O.[NH-][C@@H]1CCCC[C@H]1[NH-].[Pt],·,·,40.0*,·,·,8.9
Cc1cccc(C)c1OCc1n[nH]c(=S)n1-c1ccccc1,-1.2,-30.8,1.8,11.6,19.8,31.5
Cc1ccccc1NC(=O)c1sc2nc3c(c(-c4ccco4)c2c1N)CCC3,-15.8,75.7*,11.8,5.7,12.9,-7.6
CCSc1nc(C)nc2sc(C)c(C)c12,-6.6,38.3,5.9,0.5,5.4,69.2*
COC(=O)[C@H]1[C@@H]2C[C@H]3c4[nH]c5ccccc5c4CCN3C[C@H]2CC[C@@H]1OS(=O)(=O)O,·,·,48.2*,·,·,10.4
Cc1ccc(-n2c(CCc3nc4ccccc4[nH]3)n[nH]c2=S)cc1,-2.6,80.6*,11.1,-0.5,40.7,13.4
O=C1c2sc3nc4n(c(=O)c3c2CCC1Br)CCCCC4 (stereo not drawn),-25.2,4.4,6.6,9.4,79.9*,12.9
O=Cc1ccc(-c2cccs2)s1,·,·,·,-5.6,14.8,·
COC(=O)C1C2C=CC3(CN(CCc4ccccc4)C(=O)C13)O2 (stereo not drawn),0.6,-11.6,51.0*!,-7.8,5.6,-9.6
CCc1ccc(CNC(=O)Cc2ccc(NC(=O)C3=C(C)OCCS3)cc2)cc1,·,64.9*,·,2.8,7.0,·
c1ccc(C[n+]2cccc(-c3cc4ccccc4[nH]3)c2)cc1,·,·,58.5*,·,·,-32.1
C=CCc1c(C)[nH]c2ccc(OC)cc2c1=S,·,·,10.1,·,·,-16.4
SMILES,TbHK1 inh,PHOSPHO1 block,EP2 antag,HKDC1 inhibitor,PfGluPho inh,EP2 mod
Oc1ccc2ccccc2c1/C=N/c1nc2c(s1)CCCC2,-7.1,76.5*,26.8,26.9,42.7,-33.8
CCOC(=O)c1c(-c2ccc(OCC)cc2)csc1NC(=O)CC,·,·,6.8,·,·,67.1*
O=C(NC1CCN(C(=S)NCc2ccco2)CC1)C1CCCCC1,-0.4,-2.2,4.5,-4.5,-9.9,-32.9
NC(=S)N/N=C/c1ccc(-c2cc(Cl)ccc2Cl)o1,-25.0,93.1*,·,2.8,15.9,42.5
Oc1ccc(N=Cc2ccc(OCc3ccccc3)cc2)cc1,2.9,31.2,5.7,-0.4,87.4*,-31.8
NC(=O)CC(NC(=O)c1ccc(Br)cc1)c1ccc(NCc2ccc(F)c(F)c2)c([N+](=O)[O-])c1 (stereo not drawn),-1.6,29.7,43.0*,0.6,-1.2,-16.2
Cc1cccc(OCC(=O)NCC(=O)N/N=C/c2cccs2)c1,0.1,8.3,3.2,-8.3,24.7,-24.6
C[C@@]1(CO)[C@H](O)CC[C@]2(C)[C@@H]1CC[C@H]1C[C@H]3C[C@]12CC[C@@]3(O)COC(=O)CN,·,·,51.7*,·,·,-3.4
